# Compound activity from PubChem.
# Most compounds without a hit are left out; they make up all but 3.3% or so of the library.
# SENP1 FRET inh = SENP1 (human) catalytic domain inhibition; Q9P0U3; recombinant SENP1 catalytic domain, CyPet-SUMO1-YPet FRET cleavage; inhibition, % at 10 µM; 360,000 tested, 0.21% active; AID 624204;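 active = inhibition at least 30% at 10 µM, raw YFP signal under a set limit, fluorescence ratio 0.5 to 1.5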;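 also: 0% = enzyme with DMSO and 100% = no enzyme wells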
# Target sequence (Q9P0U3 419-644 limits assumed): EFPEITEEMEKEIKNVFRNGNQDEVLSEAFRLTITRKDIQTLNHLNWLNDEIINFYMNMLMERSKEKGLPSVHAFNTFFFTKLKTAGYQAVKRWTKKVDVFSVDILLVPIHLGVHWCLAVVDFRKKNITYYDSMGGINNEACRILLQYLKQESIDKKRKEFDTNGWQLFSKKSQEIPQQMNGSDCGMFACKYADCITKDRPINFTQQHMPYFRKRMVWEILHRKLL
#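 Test system: recombinant human SENP1 catalytic domain, His6-tagged / Medium: pH 8 Tris buffer with EDTA, NaCl, BME, BSA, NP40, catalase / Also added: SUMO1 FRET substrate flanked by Cypet and Ypet, 25 nM / Times: 50 min reaction at room temperature / Signal: FRET, CFP and YFP emission / Control set: no-enzyme low control and enzyme-plus-DMSO high control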
# SENP7 inh = blocks the human protease SENP7 | Q9BQF6 | recombinant SENP7, Z-RLRGG-aminoluciferin luminescence, 40 min | inhibition, % at 5 µM | 330,000 tested, 1.5% active;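 active = inhibition above about 50% at the single test dose, limit read from the data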;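 also: plate controls were DMSO with enzyme for no effect and no enzyme buffer wells for full effect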
# SENP6 block = blocks the human protease SENP6. Recombinant SENP6 catalytic domain, aminoluciferin luminescence. inhibition, % at 10 µM. AID 2599. Q9GZR1. 330,000 tested, 1.8% active;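 active = inhibition above about 50% at the single tested dose, limit read from the data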;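 also: plate controls were DMSO wells with enzyme for no effect and DMSO wells lacking enzyme for full effect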
# SENP8 block-1 = blocks the human protease SENP8 | Q96LD8 | purified SENP8, Z-RLRGG-aminoluciferin cleavage, luminescence | inhibition, % at 10 µM | 330,000 tested, 1.2% active; in the data active = inhibition above about 50%
# Target sequence (Q96LD8 whole entry, looked up): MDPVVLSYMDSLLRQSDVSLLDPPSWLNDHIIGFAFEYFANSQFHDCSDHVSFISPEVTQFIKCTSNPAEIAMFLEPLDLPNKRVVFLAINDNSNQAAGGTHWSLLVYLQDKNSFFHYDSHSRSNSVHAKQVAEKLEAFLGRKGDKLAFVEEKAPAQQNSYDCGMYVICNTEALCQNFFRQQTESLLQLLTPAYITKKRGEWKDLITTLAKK
# SENP8 block-2 = inhibitors of human SENP8 protease; Q96LD8; inhibition, % at 20 µM; recombinant SENP8, Nedd8 substrate fluorescence; 360,000 tested, 0.64% active; in the data active = inhibition mostly above about 40%, no sharp cut-off; inactive = mostly below about 27%
# NRP1-CendR mod = alters CendR peptide binding to human NRP-1. O14786. FAM-RPARPAR peptide binding to NRP-1, fluorescence polarization. inhibition, % at 25 µM. 360,000 tested, 0.85% active. AID 602438;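 active = inhibition or corrected inhibition above about 18%, plus a signal ratio from 0.5 to 1.5, limit read from the data, passing the limit was not always enough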
# The depositor's hits bear a star; · = no result shown.
SMILES,SENP1 FRET inh,SENP7 inh,SENP6 block,SENP8 block-1,SENP8 block-2,NRP1-CendR mod
CSCC[C@H](NC(=O)Cc1c(C)c2cc3c(C)c(C)oc3cc2oc1=O)C(=O)N[C@@H](C(=O)O)c1ccccc1,-47,·,·,·,14,-37
O=[N+]([O-])C1C(c2ccccc2)C12c1ccccc1-c1ccccc12 (stereo unspecified),3,·,·,·,22,-4
COc1ccc(Cc2nc(-c3ccccn3)no2)cc1,0,9,-8,-5,16,-1
O=C(O)c1ccc(N=Nc2c(O)[nH]c3ccc(Br)cc23)cc1,10,62*,57*,69*,38,-150
O=C(NCc1ccco1)C(c1ccco1)N(C(=O)Cn1nnc2ccccc21)c1ccc2c(c1)CCC2 (stereo unspecified),2,6,-7,-3,20,19*
C#CCNC(=O)C[C@@H]1C[C@@]2(C(=O)OCC)CCC=C2N(Cc2ccc(Cl)cc2Cl)C1=O,1,·,·,·,14,17
CCCN(C)C1CN(Cc2cn(Cc3ccc(C)cc3)nn2)S(=O)(=O)C1 (stereo unspecified),0,·,·,·,16,0
Cc1cc(Br)cn2c(Cc3ccccc3)c(-c3ccc(C#N)cc3)nc12,7,·,·,·,-74,-37
O=C(CCCN1C(=O)/C(=C\c2ccccc2)SC1=S)N1CCOCC1,1,42,36,32,26,5
Cc1ccc(NC(=O)C(C)N=C2NS(=O)(=O)c3ccccc32)cc1F (stereo unspecified),2,7,-13,2,11,21*
Nc1nnc(SCc2ccc(Cl)cc2)s1,0,-5,-16,-10,15,26*
Cc1nn(-c2ccccc2)c(Cl)c1/C=C/C(=O)c1ccccc1,7,4,-3,-14,42*,2
O=[N+]([O-])c1cccc(-c2nc3ccc([N+](=O)[O-])cc3[nH]2)c1,1,93*,99*,94*,15,2
N#C/C(=N/Nc1ccc(S(=O)(=O)N2CCOCC2)cc1)C(N)=O,0,0,1,0,22,-9
O=C1CC(c2ccco2)CC(O)=C1C=Nc1cc(Cl)ccc1Cl (stereo unspecified),3,9,-15,7,-26,0
Cc1ccc(-c2ccccc2C2=CC(=O)CC(C)(C)C2=O)cc1,3,·,·,·,18,-5
O=C(O)C(S)C(S)C(=O)O (stereo unspecified),3,·,·,·,49*,-42
Cc1ccc(F)cc1C(=O)N1CCCC(c2cc(C(=O)Nc3ccccc3Cl)no2)C1 (stereo unspecified),2,·,·,·,18,9
CC1CCCCC1NC(=O)CN1C(=O)NC(C)(c2ccc(OC(F)F)cc2)C1=O (stereo unspecified),-3,-6,-2,-8,8,4
CCOc1ccc(/C=C2\CCC(C3CCCC3)C2=O)cc1OC (stereo unspecified),3,1,18,-3,11,-2
Cc1cc2nc(C(C)(C)C)c(Cc3ccsc3)n2c(C)c1Br,-8,·,·,·,-5,-10
CCOC(=O)c1sc(-c2ccccc2)nc1C,2,23,31,12,15,11
CCN(CC)S(=O)(=O)c1ccc(N2CCOCC2)c(NC(=O)c2[nH]c(C)c(C(C)=O)c2C)c1,0,-12,-4,9,-140,7
CCCCOc1ccc(CSCCN=C(N)N)cc1,0,4,3,-7,-13,40*
COc1cc(/C=C2\SC(=O)NC2=O)ccc1Oc1ccc([N+](=O)[O-])cc1[N+](=O)[O-],4,5,5,-3,17,-28
SMILES,SENP1 FRET inh,SENP7 inh,SENP6 block,SENP8 block-1,SENP8 block-2,NRP1-CendR mod
Cc1cccc(C)c1NC(=S)/C(=C(\[O-])c1cccs1)[n+]1ccccc1,-5,5,0,-5,14,-8
CC1=CC(C)(C)[N+](C)(C)c2ccc(C)cc21,1,-1,-6,-3,2,38*
Nc1c(S(=O)(=O)O)cc(NC(=O)c2ccccc2)c2c1C(=O)c1ccccc1C2=O,2,0,27,21,31,27*
Cc1ccc(C(=O)OCC(=O)c2cc(C)n(CC3CCCO3)c2C)cc1 (stereo unspecified),0,11,-27,10,14,5
Cc1cccc(CN2CCN(C3CN(Cc4cn(Cc5ccc(F)cc5)nn4)S(=O)(=O)C3)CC2)c1 (stereo unspecified),1,·,·,·,15,15
CCOc1cc(N2CCOCC2)c(OCC)cc1NC(C)C(=O)N1CCN(CC)CC1 (stereo unspecified),-1,·,·,·,58*,-10
CC(C(=O)Nc1ccc(O)cc1C(=O)O)N1C(=O)/C(=C\c2cccs2)SC1=S (stereo unspecified),-1,1,34,18,62*,-16
COc1c(O)cc2c(c1O)C1OC(CO)C(O)C(O)C1OC2=O (stereo unspecified),0,-6,-6,-5,9,0
CCc1[nH]nc2c1C(C(C)C)C(C#N)=C(N)O2 (stereo unspecified),1,-4,-16,-8,-2,21*
N=c1oc2ccccc2cc1C(=O)NC1CCCCCC1,0,34,47,27,-6,4
Cc1ccc(NC=C(S(=O)(=O)c2ccccc2)S(=O)(=O)c2ccccc2)cc1,-1,2,13,0,12,29*
CCN(CC)CCNc1ccc(C)c2sc3ccc(O)cc3c(=O)c12,39*,·,·,·,30,-99
CCN(CC)S(=O)(=O)N1CCC(C(=O)NCCC2=CCCCC2)CC1,3,9,-3,2,1,27*
C=CCc1c(OC(C)=O)c2ccccc2n(C)c1=O,1,2,-8,-2,-15,25*
Cc1cc(NC(=O)COC(=O)c2cc(S(=O)(=O)N(C)C)ccc2Cl)no1,1,-3,-15,-10,7,29*
O=C(NCc1ccc2c(c1)OCO2)C1CC(=O)N(CCc2ccc(Cl)cc2)C1 (stereo unspecified),2,0,-2,0,2,13
O=C(COC(=O)CC1SC(N2CCCC2)=NC1=O)Nc1ccc(Br)cc1 (stereo unspecified),0,5,-4,-7,13,9
CCc1c(O)nc2sc3ccccc3n2c1=O,2,0,-3,1,40*,1
CC(C)C[C@H](NC(=O)c1nc[nH]c1C(=O)N[C@@H](CCCCN)C(=O)OC(C)(C)C)C(=O)OC(C)(C)C,1,-1,0,-3,9,-4
O=C(N/N=C/c1c[nH]c2ccccc12)c1sc2ccccc2c1Cl,27,36,65*,52*,9,-3
CCc1cccc(NC(=O)CCc2c(C)nn(-c3ccc(N4CCOCC4)nn3)c2C)c1,3,1,9,8,-6,32*
Cc1cc(C)c(NC(=O)CSc2cccc[n+]2[O-])c(C)c1,3,3,-2,-3,5,2
